# Experimental data collected from several papers.
# Lines come from different studies, so protocols differ.
# Blk: Tyrosine-protein kinase Blk (Blk, Mus musculus, UniProt P16277)
# ADORA3: Adenosine receptor A3 (ADORA3, Homo sapiens, UniProt P0DMS8)
# PARP16: Protein mono-ADP-ribosyltransferase PARP16 (PARP16, Homo sapiens, UniProt Q8N5Y8)
# BRAF V600E: Serine/threonine-protein kinase B-raf (BRAF, Homo sapiens, UniProt P15056, V600E)
# HTR1E: 5-hydroxytryptamine receptor 1E (HTR1E, Homo sapiens, UniProt P28566)
# NPY1R: Neuropeptide Y receptor type 1 (NPY1R, Homo sapiens, UniProt P25929)
# DRD2: D(2) dopamine receptor (DRD2, Homo sapiens, UniProt P14416)
Compound,target,test,setting,inhibition
CCN(CC)CCNC(=O)c1c(C)[nH]c(/C=C2\C(=O)Nc3ccc(F)cc32)c1C,Blk,"enzyme activity, inhibitor",0.3 µM,36%
CCOCCNC(=O)NC12CC3CC(CC(C3)C1)C2,"ephB (Mycobacterium tuberculosis, UniProt I6YC03)","enzyme activity, inhibitor",10 nM,8.7%
CCCN1CCCn2c1nc1c2c(=O)n(C)c(=O)n1C,ADORA3,"ligand displacement, radioligand","10 µM, cell membranes",10%
O=C1CCCc2c(O)cccc2N1,PARP16,"enzyme activity, inhibitor",10 µM,0%
O=C(c1ccc(F)cc1)N(Cc1ccccc1)C1CCCCC1,ADORA3,cell-free assay,10 µM,4%
CC(C)(C)c1nc(-c2cccc(NS(=O)(=O)c3c(F)cccc3F)c2F)c(-c2ccnc(N)n2)s1,BRAF V600E,"enzyme activity, inhibitor, ATP luminescence",10 µM,95%
CCCCCN1CCCn2c1nc1c2c(=O)n(C)c(=O)n1C,ADORA3,"ligand displacement, radioligand","10 µM, cell membranes",21%
Cc1ccc(C(CS(=O)(=O)c2ccccc2)=NNC2=NC(=O)C(=NNc3ccccc3)S2)cc1,BRAF V600E,"enzyme activity, inhibitor, ATP luminescence",10 nM,32%
Cn1cnc(Br)c1C1=CN(c2ncnc3[nH]cnc23)CCS1,"Serine/threonine-protein kinase Nek5 (NEK5, Homo sapiens, UniProt Q6P3R8)","enzyme activity, inhibitor, radiometric",50 nM,18.7%
CCN(CC)c1ccc(C2Nc3ccc(C(=O)c4ccccc4)cc3NC3=C2C(=O)CC(C)(C)C3)cc1 (stereo not shown),HTR1E,"ligand displacement, radioligand",10 µM,5%
COc1cc2c3c(c1OC)-c1cc4c(cc1CC3N(C)CC2)OCO4 (racemic),HTR1E,"ligand displacement, radioligand",10 µM,62%
Cc1ccc(C(CS(=O)(=O)c2ccccc2)=NN=C2N=C(c3ccc(Br)cc3)CS2)cc1,BRAF V600E,"enzyme activity, inhibitor, ATP luminescence",10 nM,43%
Oc1cccc(Nc2nc(-c3ccc(F)cc3F)cs2)c1,NPY1R,cell-free assay,10 µM,-16.2%
Nc1ccc2c(c1)CCCn1nnnc1-2,PARP16,"enzyme activity, inhibitor",10 µM,53%
CNCc1ccc(-c2cc(-c3nc(-c4ccc(S(=O)(=O)C(C)C)cc4)cnc3N)on2)cc1,Blk,"enzyme activity, inhibitor",0.4 µM,2%
CN(C)C1CCN(CC#Cc2nn(C3CCCC3)c3nc(NCc4ccccc4)ncc23)C1 (stereo not shown),"Mitogen-activated protein kinase 8 (MAPK8, Homo sapiens, UniProt P45983)","enzyme activity, inhibitor, FRET",10 µM,8%
Cc1ccc(C(CS(=O)(=O)c2ccccc2)=NNC2=NC(=O)C(=NNc3ccc([N+](=O)[O-])cc3)S2)cc1,BRAF V600E,"enzyme activity, inhibitor, ATP luminescence",0.1 µM,49%
CC(O)c1ccc(-c2ccc(CNCCc3ccc(S(N)(=O)=O)cc3)o2)cc1 (stereo not shown),DRD2,"enzyme activity, inhibitor",10 µM,22.1%
O=C(Nc1ccc(S(=O)(=O)N2CCC(Cl)CC2)cc1)c1ccc([N+](=O)[O-])o1,NPY1R,"ligand displacement, radioligand",10 µM,7%
O=C(c1cccc(Cl)c1)N1CCN(CCNc2cc(=O)oc3ccccc23)CC1,DRD2,"enzyme activity, inhibitor",10 µM,-1.9%
Cc1ccc(N=Nc2sc(NN=C(CS(=O)(=O)c3ccccc3)c3ccc(C)cc3)nc2C)cc1,BRAF V600E,"enzyme activity, inhibitor, ATP luminescence",0.1 µM,48%
CCCC(C)N1CCCn2c1nc1c2c(=O)n(C)c(=O)n1C (stereo not shown),ADORA3,"ligand displacement, radioligand","10 µM, cell membranes",17%
Cc1ccc(C(CS(=O)(=O)c2ccccc2)=NNc2nc(C)c(N=Nc3cccc(C)c3)s2)cc1,BRAF V600E,"enzyme activity, inhibitor, ATP luminescence",0.1 µM,63%
C=CCn1c(SCC(=O)NC2=NN(c3ccccc3)C(=O)C2)nnc1-c1cccs1,DRD2,"enzyme activity, inhibitor",10 µM,-12.8%
COc1cc(NC(C)=O)c(Cl)cc1C(=O)Nc1nccs1,NPY1R,cell-free assay,10 µM,6%
CN(C)C(=O)N[C@H]1CC[C@H](CCN2CCN(c3cccc(Cl)c3Cl)CC2)CC1,DRD2,cell-free assay,10 µM,101%
C[C@@]1(c2cccc(Nc3ccc(C4CC4)nc3)c2Cl)CC(=O)N(C2CCOCC2)C(=N)N1,"Beta-secretase 1 (BACE1, Homo sapiens, UniProt P56817)","enzyme activity, inhibitor, FRET",10 µM,52%
CCCCCC(C)N1CCCn2c1nc1c2c(=O)n(C)c(=O)n1C (stereo not shown),ADORA3,"ligand displacement, radioligand","10 µM, cell membranes",32%
CCC(=O)c1ccc(OCC(O)CN2CCN(S(=O)(=O)N3CCCCC3)CC2)cc1 (stereo not shown),DRD2,"enzyme activity, inhibitor",10 µM,6.8%
NC(=S)NN=C(CS(=O)(=O)c1ccccc1)c1ccc(F)cc1,BRAF V600E,"enzyme activity, inhibitor, ATP luminescence",10 µM,92%
O=C1N=C(N2CCCCN2)S/C1=C\c1ccc(F)cc1O,ADORA3,"ligand displacement, radioligand",10 µM,27%
Cc1ccc(Nc2nccc(N(C)c3ccc4c(C)n(C)nc4c3)n2)cc1S(N)(=O)=O,"Dual specificity mitogen-activated protein kinase kinase 4 (Map2k4, Mus musculus, UniProt P47809)","enzyme activity, inhibitor",0.3 µM,11%
COc1ccc2c(c1)C(=O)N(CCCN1CCN(c3ccccc3OC)CC1)C2,DRD2,"ligand displacement, radioligand",10 µM,85%
Cc1ccc(C(C)C)c(OCC(O)CN2CCN(c3ccccc3F)CC2)c1 (stereo not shown),DRD2,"enzyme activity, inhibitor",10 µM,32.3%
O=C(c1ccc(Cl)cc1)N(Cc1ccccc1)C1CCCCC1,NPY1R,cell-free assay,10 µM,-13.6%
CC(C)CN1CCCn2c1nc1c2c(=O)n(C)c(=O)n1C,ADORA3,"ligand displacement, radioligand","10 µM, cell membranes",18%
CNC(=O)c1cc(Oc2ccc(NC(=O)Nc3ccc(Cl)c(C(F)(F)F)c3)cc2)ccn1,Blk,"enzyme activity, inhibitor",0.3 µM,-25%
Cc1ccc(CNC(=O)[C@H](CCc2ccccc2)NC(=O)[C@H](CCc2ccccc2)NC(=O)[C@H](CCc2ccccc2)NC(=O)c2cnc(C)cn2)cc1,"Neutrophil elastase (ELANE, Homo sapiens, UniProt P08246)","enzyme activity, inhibitor",100 µM,-8%
Cc1ccc(C(CS(=O)(=O)c2ccccc2)=NNc2nc(C)c(N=Nc3ccccc3)s2)cc1,BRAF V600E,"enzyme activity, inhibitor, ATP luminescence",10 µM,85%
C#CCN1CCCn2c1nc1c2c(=O)n(C)c(=O)n1C,ADORA3,"ligand displacement, radioligand","10 µM, cell membranes",11%
NS(=O)(=O)c1ccc(CCNCc2cccc3ccccc23)cc1,DRD2,"enzyme activity, inhibitor",10 µM,42.2%
CC(=O)N[C@H]1CSSC[C@@H](C(=O)N[C@@H](Cc2c[nH]c3ccccc23)C(N)=O)NC(=O)[C@@H](Cc2ccccc2)NC(=O)[C@H](CCCNC(=N)N)NC1=O,"Melanocortin receptor 3 (MC3R, Homo sapiens, UniProt P41968)","ligand displacement, radioligand","10 µM, 40 min",45%
CC(C)CC(C)N1CCCn2c1nc1c2c(=O)n(C)c(=O)n1C (stereo not shown),ADORA3,"ligand displacement, radioligand","10 µM, cell membranes",22%
CS(=O)(=O)Nc1cccc(-c2csc(NC(=O)CSc3nc4nccnc4c(=O)n3CCc3ccccc3)n2)c1,"Phosphatidylinositol 4-kinase type 2-alpha (PI4K2A, Homo sapiens, UniProt Q9BTU6)","enzyme activity, inhibitor",10 µM,0%
O=C1C2CCCN2C(=O)N1CCCCN1CCN(c2cccc(C(F)(F)F)c2)CC1 (stereo not shown),DRD2,"enzyme activity, inhibitor",10 µM,10%
CN1CCCn2c1nc1c2c(=O)n(C)c(=O)n1C,ADORA3,"ligand displacement, radioligand","10 µM, cell membranes",3%
